# Entries after “also recorded” stand apart in the source; their conditions may differ. Like-named read-outs stand apart in the source and are kept apart here.
# Columns and labels:
# [1] = test system: FRα- and PCFT-expressing tumor cells; settings: up; cited from earlier work
# [2] = test system: RT16 CHO cells (express human FRα); settings: read-out: IC50 FRα RT16; without folic acid; mean (SEM); cited from earlier work
# [3] = test system: PC43-10 CHO cells (express human RFC); settings: mean (SEM), previously published, cited from earlier work
# FRβ = FRβ (Homo sapiens, UniProt P14207); experiment: Competitive [3H]folic acid binding assay, FRβ in D4 cells; settings: 50 nM [3H]folic acid, folic acid = 1
# Chain of FRβ (P14207 17-255): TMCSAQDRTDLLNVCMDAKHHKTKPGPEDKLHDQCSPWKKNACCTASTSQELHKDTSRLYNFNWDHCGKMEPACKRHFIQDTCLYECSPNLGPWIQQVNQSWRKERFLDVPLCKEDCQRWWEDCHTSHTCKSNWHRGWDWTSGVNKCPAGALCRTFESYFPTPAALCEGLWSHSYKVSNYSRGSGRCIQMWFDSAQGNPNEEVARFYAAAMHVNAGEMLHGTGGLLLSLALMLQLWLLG
# How it was run: (§1)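 Cells plated 48 h ahead (~5 × 10^6) were acid-stripped of bound folate (pH 3.5 acetate/NaCl) and washed in ice-cold HEPES saline, pH 7.4. They were then incubated 15 min at 0 °C with 50 nM [3H]folic acid (0.5 Ci/mmol) across a range of unlabeled ligand concentrations. After NaOH lysis, bound label was read as pmol/mg protein.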
# [4] = test system: D4 CHO cells (express human FRβ); experiment: Growth inhibition assay, FRβ-expressing D4 CHO cells; format: cell-based, Chinese hamster; settings: for IC50: CHO, read-out: IC50 FRβ D4; for IC50 FRβ D4: without folic acid, mean (SEM)
# How it was run: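 D4 cells were seeded at ~2500–5000 per well in folate-free RPMI with 10% dialyzed FBS, 2 nM leucovorin and 2 mM L-glutamine. They were exposed to a range of drug concentrations for up to 96 h, with or without 200 nM folic acid in parallel. Viability was read by CellTiter-Blue fluorescence.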
# [5] = test system: R2/PCFT4 CHO cells (express human PCFT); experiment: Growth inhibition assay, PCFT-expressing R2/PCFT4 CHO cells; format: cell-based, Chinese hamster; settings: R2/PCFT4, pH 7.2, read-out: IC50 PCFT R2/PCFT4
# [6] = test system: KB human nasopharyngeal carcinoma cells (express RFC, FRα, PCFT); experiment: Growth inhibition assay, KB human tumor cells; format: cell-based; settings: for IC50: Homo sapiens, read-out: IC50 RFC/FRα/PCFT KB
# FRα = FRα (Homo sapiens, UniProt P15328); experiment: Competitive [3H]folic acid binding assay, FRα in RT16 cells; settings: 50 nM [3H]folic acid, folic acid = 1
# Chain of FRα (P15328 25-257): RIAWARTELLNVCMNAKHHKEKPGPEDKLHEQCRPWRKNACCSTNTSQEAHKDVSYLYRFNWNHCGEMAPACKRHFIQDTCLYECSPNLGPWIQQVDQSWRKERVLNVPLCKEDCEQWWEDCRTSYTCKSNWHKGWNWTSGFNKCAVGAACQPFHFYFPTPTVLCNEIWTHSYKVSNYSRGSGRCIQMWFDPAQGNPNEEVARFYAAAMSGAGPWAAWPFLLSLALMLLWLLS
# How it was run: as §1
# [7] = test system: PC43-10 CHO cells (express human RFC); experiment: Growth inhibition assay, RFC-expressing PC43-10 CHO cells; format: cell-based, Chinese hamster; settings: PC43-10, 96 h, read-out: IC50 RFC PC43-10
# KB cells = experiment: Nucleoside/AICA protection of growth inhibition in KB cells; format: cell-based, human
# How it was run: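 KB human nasopharyngeal carcinoma cells were grown in complete folate-free RPMI 1640 with 2 nM LCV, with a range of test compound concentrations. Runs had no additions or included 200 nM folic acid, adenosine (60 μM), thymidine (10 μM) or AICA (320 μM). Cell density was read by CellTiter Blue fluorescence and normalized to no-drug cells; experiments were performed in triplicate.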
# GARFTase = target: T1, GARFTase (Homo sapiens, UniProt P22102); experiment: In situ GARFTase activity assay in KB cells; format: cell-based; settings: ratio of in situ GARFTase IC50s vs compound 7
# T1 sequence (P22102 1-1010): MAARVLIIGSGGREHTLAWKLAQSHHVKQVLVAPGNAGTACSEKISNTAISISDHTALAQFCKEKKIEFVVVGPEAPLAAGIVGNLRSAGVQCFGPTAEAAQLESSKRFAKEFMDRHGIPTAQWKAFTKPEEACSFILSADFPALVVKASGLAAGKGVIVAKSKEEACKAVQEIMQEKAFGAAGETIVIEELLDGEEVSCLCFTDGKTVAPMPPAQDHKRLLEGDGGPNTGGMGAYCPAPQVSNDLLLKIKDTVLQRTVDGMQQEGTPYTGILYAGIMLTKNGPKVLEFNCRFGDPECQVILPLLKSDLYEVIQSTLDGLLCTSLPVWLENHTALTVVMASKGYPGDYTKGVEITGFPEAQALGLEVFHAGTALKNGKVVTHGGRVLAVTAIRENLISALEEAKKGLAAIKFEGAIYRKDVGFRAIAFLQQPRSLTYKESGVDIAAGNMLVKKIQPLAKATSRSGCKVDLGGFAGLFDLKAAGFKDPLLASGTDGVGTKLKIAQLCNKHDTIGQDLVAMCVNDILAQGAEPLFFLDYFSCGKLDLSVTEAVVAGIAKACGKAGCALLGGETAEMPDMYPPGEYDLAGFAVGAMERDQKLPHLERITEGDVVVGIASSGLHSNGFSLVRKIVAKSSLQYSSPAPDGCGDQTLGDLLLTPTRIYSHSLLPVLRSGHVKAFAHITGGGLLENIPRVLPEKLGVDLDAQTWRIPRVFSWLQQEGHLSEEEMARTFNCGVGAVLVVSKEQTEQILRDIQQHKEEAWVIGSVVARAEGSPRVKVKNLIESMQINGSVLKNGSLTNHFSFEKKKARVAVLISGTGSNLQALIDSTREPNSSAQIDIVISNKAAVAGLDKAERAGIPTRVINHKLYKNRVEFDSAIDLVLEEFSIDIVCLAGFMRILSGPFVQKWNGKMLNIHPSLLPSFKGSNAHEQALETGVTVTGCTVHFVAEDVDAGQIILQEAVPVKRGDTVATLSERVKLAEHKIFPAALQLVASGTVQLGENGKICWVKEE
SMILES,IC50 [6],relative binding affinity to FRα (in words) (FRα),"fold reduction of KB potency relative to IC50 of 7 ([6]; KB cells, IC50 9 nM vs 0.26 nM)",fold less potent than 7 as GARFTase inhibitor in KB cells (GARFTase),increase of cell growth inhibition compared to 8 [1],IC50 [2],IC50 RFC PC43-10 [3],IC50 ([3]; read-out: IC50 RFC PC43-10),relative binding affinity to FRβ (in words) (FRβ),IC50 [4],IC50 FRβ D4 [4],IC50 [5],IC50 [7],effect of AICA on inhibition of KB cell proliferation (KB cells; AICA 320 μM),effect of adenosine on inhibition of KB cell proliferation (KB cells; adenosine 60 μM),effect of thymidine on inhibition of KB cell proliferation (KB cells; thymidine 10 μM)
"Nc1nc2[nH]c(CCCc3ccc(C(=O)N[C@@H](CCC(=O)O)C(=O)O)s3)cc2c(=O)[nH]1 [Compound 7, (S)-2-({5-[3-(2-Amino-4-oxo-4,7-dihydro-3H-pyrrolo[2,3-d]pyrimidin-6-yl)-propyl]-thiophene-2-carbonyl}-amino)-pentanedioic Acid]",,,,,~10 fold,0.31 nM,modest inhibition,101 nM,,,,,,,,
"Nc1nc2[nH]c(CCCc3ccc(C(=O)O)s3)cc2c(=O)[nH]1 [Compound 9, 5-[3-(2-Amino-4-oxo-4,7-dihydro-3H-pyrrolo[2,3-d]pyrimidin-6-yl)-propyl]-thiophene-2-carboxylic Acid]",> 1000 nM,Substantially reduced,,,,,,,Substantially reduced; also recorded: undetectable binding,> 1000 nM,completely inactive,> 1000 nM,> 1000 nM,,,
"Nc1nc2[nH]c(CCCc3ccc(C(=O)NCCCC(=O)O)s3)cc2c(=O)[nH]1 [Compound 12, 4-({5-[3-(2-Amino-4-oxo-4,7-dihydro-3H-pyrrolo[2,3-d]pyrimidin-6-yl)propyl]thiophene-2-carbonyl}-amino)-butanoic Acid]",> 1000 nM,bound avidly to FRα,,,,,,,somewhat reduced; also recorded: distinctly reduced binding affinities,> 1000 nM,complete inactivity,> 1000 nM,> 1000 nM,,,

# Further lines, with some results ahead:
IC50 [6],relative binding affinity to FRα (in words) (FRα),"fold reduction of KB potency relative to IC50 of 7 ([6]; KB cells, IC50 9 nM vs 0.26 nM)",fold less potent than 7 as GARFTase inhibitor in KB cells (GARFTase),SMILES,increase of cell growth inhibition compared to 8 [1],IC50 [2],IC50 RFC PC43-10 [3],IC50 ([3]; read-out: IC50 RFC PC43-10),relative binding affinity to FRβ (in words) (FRβ),IC50 [4],IC50 FRβ D4 [4],IC50 [5],IC50 [7],effect of AICA on inhibition of KB cell proliferation (KB cells; AICA 320 μM),effect of adenosine on inhibition of KB cell proliferation (KB cells; adenosine 60 μM),effect of thymidine on inhibition of KB cell proliferation (KB cells; thymidine 10 μM)
> 1000 nM,bound avidly to FRα,,,"Nc1nc2[nH]c(CCCc3ccc(C(=O)N[C@@H](CC(=O)O)C(=O)O)s3)cc2c(=O)[nH]1 [Compound 10, (S)-2-({5-[3-(2-Amino-4-oxo-4,7-dihydro-3H-pyrrolo[2,3-d]pyrimidin-6-yl)-propyl]-thiophene-2-carbonyl}-amino)-butanedioic Acid]",,,,,,,substantially reduced activity,> 1000 nM,> 1000 nM,,,
,,approximately 35 fold,~6 fold,"Nc1nc2[nH]c(CCCc3ccc(C(=O)N[C@@H](CCCC(=O)O)C(=O)O)s3)cc2c(=O)[nH]1 [Compound 11, (S)-2-({5-[3-(2-Amino-4-oxo-4,7-dihydro-3H-pyrrolo[2,3-d]pyrimidin-6-yl)propyl]thiophene-2-carbonyl}-amino)-hexanedioic Acid]",,,,,somewhat reduced,,,> 1000 nM,> 1000 nM,abolished the inhibitory effects,abolished the inhibitory effects,had no effect
> 1000 nM,bound avidly to FRα,,,"CCC[C@H](NC(=O)c1ccc(CCCc2cc3c(=O)[nH]c(N)nc3[nH]2)s1)C(=O)O [Compound 13, (S)-2-({5-[3-(2-Amino-4-oxo-4,7-dihydro-3H-pyrrolo[2,3-d]pyrimidin-6-yl)propyl]thiophene-2-carbonyl}-amino)-pentanoic Acid]",,,,,somewhat reduced; also recorded: distinctly reduced binding affinities,> 1000 nM,complete inactivity,> 1000 nM,> 1000 nM,,,
